In publication PMC3873039 (Anti-Cancer Agents in Medicinal Chemistry, 2013):

Experiments:
[1] = tested on: CCRF-CEM; experiment: Hoechst 33342 nuclear morphological analysis of apoptosis; type: cell-based; settings: Homo sapiens, 24 h, read-out: AP50 (50% induction of apoptosis), Hoechst 33342 staining (Hoe)
In short: (§1)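 Seeded at 0.5 x 10⁶ cells/well in 12-well plates and treated 24 h. Cells were pelleted (400 g, 5 min, 4 °C), washed in PBS, fixed in 4% paraformaldehyde, cytospun, air-dried, then stained with 10 μg/ml Hoechst 33342 for 10 min in the dark. Fluorescence microscopy: 200 cells counted, scored by condensed/intense nuclei, shrinkage, blebbing and apoptotic bodies. % apoptotic nuclei calculated. AP50 = concentration giving 50% apoptotic cells.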

[2] = tested on: K562; experiment: NucView caspase 3 activity assay by flow cytometry; type: cell-based, human; settings: for EC50: Homo sapiens, K562, 24 h, read-out: AP50 (50% induction of apoptosis), Caspase 3 activity assay (C3); for The lowest dose of polyphenols at which there was a significant induction of apoptosis compared to the vehicle control: K562, caspase 3 activity, 24 h, p<0.05
In short: (§2)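 Seeded at 0.5 x 10⁶ cells/well and treated 24 h, with series of 0–50 or 0–250 µM depending on compound. Normalized to vehicle (0% apoptosis). Mean ± STD, three independent experiments in triplicate. One-way ANOVA/Tukey, p<0.05. AP50 = concentration giving 50% apoptotic cells.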

[3] = tested on: CCRF-CEM; experiment: CellTiter-Glo luminescent cell viability assay; type: cell-based, human; settings: 24 h, doses 0, 2, 10, 50, 250, 500 µM, p<0.05
In short: (§3)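 Cells grown in RPMI 1640 with 10% FBS, 1.5 mM L-glutamine and penicillin/streptomycin at 37 °C, 5% CO2. Seeded at 2.5 x 10³ cells/well and exposed 24 h to ethanol-dissolved test compound (0, 2, 10, 50, 250, 500 µM) with 0.1% ethanol vehicle. ATP luminescence normalized to vehicle (100%). IC50 taken from linear regression. Lowest significant dose set by one-way ANOVA/Tukey, p<0.05. Triplicates, three independent experiments.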

[4] = tested on: THP-1; experiment: NucView caspase 3 activity assay by flow cytometry; type: cell-based, human; settings: for EC50: Homo sapiens, THP-1, 24 h, read-out: AP50 (50% induction of apoptosis), Caspase 3 activity assay (C3); for The lowest dose of polyphenols at which there was a significant induction of apoptosis compared to the vehicle control: THP-1, caspase 3 activity, 24 h, p<0.05
In short: as §2

[5] = tested on: MOLT-3; experiment: Cell cycle analysis, propidium iodide flow cytometry; type: cell-based, human; settings: MOLT-3, IC50 dose, 24 h; for Percentage of cells in G0/G1 phase of cell cycle (significant accumulation): vehicle control G0/G1 = 64.5%
In short: (§4)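 Seeded at 0.5 x 10^6 cells per well in 12-well plates and treated 24 h at the IC50 concentration of each test compound from CellTiter-Glo. Cells were pelleted (400 g, 5 min), PBS-washed and fixed in 80% ethanol overnight at -20 °C. Staining used 50 µg/mL PI plus RNase overnight at 4 °C.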

[6] = tested on: U937; experiment: as above; type: cell-based, human; settings: U937, IC50 dose, 24 h; for Percentage of cells in G0/G1 phase of cell cycle (significant accumulation): vehicle control G0/G1 = 44.03%
In short: as §4

[7] = tested on: U937; experiment: CellTiter-Glo luminescent cell viability assay; type: cell-based, human; settings: U937, 24 h, doses 0, 2, 10, 50, 250, 500 µM, p<0.05
In short: as §3

[8] = tested on: JURKAT; experiment: Hoechst 33342 nuclear morphological analysis of apoptosis; type: cell-based; settings: Homo sapiens, 24 h, read-out: AP50 (50% induction of apoptosis), Hoechst 33342 staining (Hoe)
In short: as §1

[9] = tested on: HL60; experiment: CellTiter-Glo luminescent cell viability assay; type: cell-based, human; settings: HL60, 24 h, doses 0, 2, 10, 50, 250, 500 µM, p<0.05
In short: as §3

[10] = tested on: K562; experiment: Cell cycle analysis, propidium iodide flow cytometry; type: cell-based, human; settings: K562, IC50 dose, 24 h; for Percentage of cells in G0/G1 phase of cell cycle (significant accumulation): vehicle control G0/G1 = 53.7%
In short: as §4

[11] = tested on: JURKAT; experiment: NucView caspase 3 activity assay by flow cytometry; type: cell-based, human; settings: 24 h; for EC50: Homo sapiens, Jurkat, read-out: AP50 (50% induction of apoptosis), Caspase 3 activity assay (C3); for The lowest dose of polyphenols at which there was a significant induction of apoptosis compared to the vehicle control: JURKAT, caspase 3 activity, p<0.05
In short: as §2

[12] = tested on: all leukemia cell lines; experiment: CellTiter-Glo assay, summary over the leukemia panel; type: cell-based, human; settings: for IC50: Homo sapiens, 24 h, read-out: IC50 values (range over leukemia cell lines)
In short: (§5)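 Cells plated at 2.5 x 10^3 per well in complete RPMI 1640 (10% FBS, 37 °C, 5% CO2). Test compounds dissolved in ethanol and dosed at 2–500 µM for 24 h; vehicle control was 0.1% (v/v) ethanol. Viability was read as ATP luminescence, normalised to vehicle (100%). IC50 was taken from linear regression of each curve. Triplicates, three independent experiments.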

[13] = tested on: JURKAT; experiment: Cell cycle analysis, propidium iodide flow cytometry; type: cell-based, human; settings: IC50 dose, 24 h, p<0.05
In short: as §4

[14] = tested on: MOLT-3; experiment: CellTiter-Glo luminescent cell viability assay; type: cell-based, human; settings: MOLT-3, 24 h, doses 0, 2, 10, 50, 250, 500 µM, p<0.05
In short: as §3

[15] = tested on: MOLT-3; experiment: NucView caspase 3 activity assay by flow cytometry; type: cell-based, human; settings: for EC50: Homo sapiens, MOLT-3, 24 h, read-out: AP50 (50% induction of apoptosis), Caspase 3 activity assay (C3); for The lowest dose of polyphenols at which there was a significant induction of apoptosis compared to the vehicle control: MOLT-3, caspase 3 activity, 24 h, p<0.05
In short: as §2

[16] = tested on: leukemia cell lines; experiment: Cell cycle analysis, summary over the leukemia panel; type: cell-based, human; settings: IC50 dose, 24 h, 8 leukemia cell lines
In short: as §4

[17] = tested on: myeloid cell lines; experiment: CellTiter-Glo assay, summary over myeloid lines; type: cell-based; settings: Homo sapiens, 24 h, read-out: IC50 (range in myeloid cell lines)
In short: as §5

[18] = tested on: lymphoid cell lines; experiment: CellTiter-Glo assay, summary over lymphoid lines; type: cell-based; settings: Homo sapiens, 24 h, read-out: IC50 (range in lymphoid cell lines)
In short: as §5

[19] = tested on: all leukemia cell lines; experiment: Apoptosis; type: cell-based, human; settings: for EC50: Homo sapiens, 24 h, read-out: AP50 values (range over leukemia cell lines)
[20] = cited from earlier work

Row | SMILES | EC50 [1] [µM] | EC50 [2] [µM] | The lowest dose of polyphenols at which there was a significant induction of apoptosis compared to the vehicle control [2] [µM] | The lowest dose of polyphenols at which there was a significant inhibition of cell proliferation compared to the vehicle control [3] [µM] | EC50 [4] [µM] | The lowest dose of polyphenols at which there was a significant induction of apoptosis compared to the vehicle control [4] [µM] | Percentage of cells in G0/G1 phase of cell cycle (significant accumulation) [5] | Percentage of cells in G0/G1 phase of cell cycle (significant accumulation) [6] | The lowest dose of polyphenols at which there was a significant inhibition of cell proliferation compared to the vehicle control [7] [µM] | EC50 [8] [µM] | The lowest dose of polyphenols at which there was a significant inhibition of cell proliferation compared to the vehicle control [9] [µM] | EC50 [11] [µM] | The lowest dose of polyphenols at which there was a significant induction of apoptosis compared to the vehicle control [11] [µM] | IC50 [12] [µM] | Phase of cell cycle accumulation [13] | The lowest dose of polyphenols at which there was a significant inhibition of cell proliferation compared to the vehicle control [14] [µM] | EC50 [15] [µM] | The lowest dose of polyphenols at which there was a significant induction of apoptosis compared to the vehicle control [15] [µM] | Phase of cell cycle accumulation over the leukemia cell lines [16] | Percentage of cells in G0/G1 phase of cell cycle (significant accumulation) [10] | also measured
1 | O=C1c2cccc(O)c2C(=O)c2c(O)cc(CO)cc21 [Aloe - Emodin, Aloe-emodin] | 150 | > 250 | 50 | 50 | > 250 | 50 | G0/G1 = 68% | G0/G1 =53% | 50 | 130 | 50 | 50 | 50 | 180 to 450 | S-phase | 50 | 50 | 50 |  |  | Percentage of cells in G2/M phase of cell cycle (significant accumulation) ([10]; vehicle control G2/M = 13.6%): G2/M =20%
2 | O=c1cc(-c2ccccc2)oc2cc(O)cc(O)c12 [Chrysin] | 40 | > 250 | 250 | 50 | > 250 | 250 | G0/G1 =69.3% | G0/G1 =70% | 50 | 30 | 50 | 40 | 50 |  | G0/G1 phase | 50 | 140 | 50 | G0/G1 phase in 7 out of the 8 leukemia cell lines | G0/G1 =59% | IC50 [17]: 335 to 500 µM; IC50 [18]: 128 to 217 µM
3 | Cc1cc(O)c2c(c1)C(=O)c1cc(O)cc(O)c1C2=O [Emodin] | > 500 | > 10 | 2 | 2 | 7.8 | 2 | G0/G1 =70% | G0/G1 =60% | 2 | 9 | 2 | 2 | 2 | 5 to 22 | G0/G1 phase | 2 | 5 | 2 | G0/G1 phase in all leukemia cell lines | G0/G1 =66% | EC50 [19]: 2 to 27 µM; Number of leukemia cell lines in which 50% apoptosis was induced ([19]; Jurkat, MOLT3, HL-60, THP-1 and U937): 5 of the 8
4 | O=c1c(O)c(-c2ccc(O)c(O)c2)oc2cc(O)cc(O)c12 [Quercetin] | 50 | > 50 | 10 | 2 | > 50 | 10 |  |  | 2 | 25 | 2 | 19 | 2 | 8 to 33 | S-phase | 2 | 50 | 10 |  | G0/G1=60% | EC50 [19]: 19 to 50 µM; Percentage of cells in G2/M phase of cell cycle (significant accumulation) ([5]; vehicle control G2/M = 7.5%): G2/M =19%; Percentage of cells in G2/M phase of cell cycle (significant accumulation) ([6]; vehicle control G2/M = 19.1%): G2/M =25%; plasma concentration ([20]; 50-100 mg dose): 750 to 1500 nM; plasma half-life [20]: 11 to 28 h; Potency relative to apigenin and chrysin ([12]; times more potent than apigenin and chrysin): 5-10 times; IC50 [17]: 33 to 155 µM; IC50 [18]: 8 to 20 µM
5 | O=C(O)c1cc(O)c2c(c1)C(=O)c1cccc(O)c1C2=O [Rhein] | 250 | > 250 | 50 | 50 | 50 | 50 | G0/G1=72% | G0/G1 =55% | 50 | > 500 | 50 | > 250 | 50 |  | S-phase | 50 | 200 | 50 |  |  | 
